Active and inactive are the calls of the source. No cut-off for these calls is given here.
Tests used:
Type in all cases: cell-based
[1] = Activation of Wnt/beta-catenin signaling pathway in HEK293T cells in presence of Wnt3a-conditioned medium incubated for 6 hrs by luciferase reporter gene assay; details: Homo sapiens; HEK-293T
Procedure, shortened: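 HEK293T cells were grown in DMEM with 10% heat-inactivated FBS at 37 °C in 5% CO2. Cells were seeded in 24-well plates and lipofected with 250 ng total plasmid per well: 20 ng TOPFlash, 25 ng EGFP-C1, and LacZ plasmid as filler. Luciferase luminescence was normalized to lysate GFP fluorescence. The value reported is the concentration doubling Wnt activation.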

[2] = Activation of Wnt/beta-catenin signaling pathway in HEK293T cells assessed as increase in Axin-2 expression at 5 to 20 uM in presence of Wnt3a-conditioned medium incubated for 6 hrs by quantitative real time PCR analysis; details: Homo sapiens, HEK-293T
Procedure, shortened: (§1)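 HEK293T cells were grown in DMEM with 10% (v/v) heat-inactivated FBS at 37 °C in 5% CO2/95% air. Cells were exposed to compound together with control medium or Wnt3a-conditioned medium for 6 h.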

[3] = Activation of Wnt/beta-catenin signaling pathway in HEK293T cells assessed as increase in NKD1 expression at 5 to 20 uM in presence of Wnt3a-conditioned medium incubated for 6 hrs by quantitative real time PCR analysis; details: Homo sapiens, HEK-293T; procedure, shortened: as §1
[4] = Activation of Wnt/beta-catenin signaling pathway in HEK293T cells preincubated for 1 hr followed by Wnt3a stimulation and subsequent addition of compound measured after 6 hrs by luciferase reporter gene assay; details: Homo sapiens; HEK-293T

Structure (SMILES): CCc1cccc2c1N(C)Cc1cc(OCc3cn(CCN)nn3)c(OCc3cn(CCN)nn3)cc1-2
- CD [1]: 1.25 µM
- Activity [2]: Active
- Activity [3]: Active

Structure (SMILES): CCOc1cc2c(cc1OCC)-c1cccc(CC)c1N(C)C2
- CD [1]: 5 µM

Structure (SMILES): CCc1cccc2c1N(C)Cc1cc(OCc3ccc(-c4ccccc4C(=O)OC)cc3)c(OCc3ccc(-c4ccccc4C(=O)OC)cc3)cc1-2
- CD [1]: inactive
- Activity [2]: inactive
- Activity [3]: inactive

Structure (SMILES): CCc1cccc2c1N(C)Cc1cc(OCc3ccc(-n4cccn4)cn3)c(OCc3ccc(-n4cccn4)cn3)cc1-2
- CD [1]: inactive

Structure (SMILES): CCc1cccc2c1N(C)Cc1cc(OCc3cc(C)nn3C)c(OCc3cc(C)nn3C)cc1-2
- CD [1]: inactive

Structure (SMILES): CCc1cccc2c1N(C)Cc1cc(OCc3cn(CCNC(=O)CCCC[C@@H]4SC[C@@H]5NC(=O)N[C@@H]54)nn3)c(OCc3cn(CCNC(=O)CCCC[C@@H]4SC[C@@H]5NC(=O)N[C@@H]54)nn3)cc1-2
- CD [4]: 0.325 µM

Structure (SMILES): [N-]=[N+]=NCCNC(=O)CCCC[C@@H]1SC[C@@H]2NC(=O)N[C@@H]21
- Activity [1]: inactive

Structure (SMILES): CCc1cccc2c1N(C)Cc1cc(OCc3cc(OC)cc(OC)c3)c(OCc3cc(OC)cc(OC)c3)cc1-2
- CD [1]: inactive

Structure (SMILES): NCCn1cc(COc2cccc(OCc3cn(CCN)nn3)c2)nn1
- Activity [1]: Active

Structure (SMILES): O=C(O)CCCC[C@@H]1SC[C@@H]2NC(=O)N[C@@H]21
- Activity [1]: inactive

Structure (SMILES): NCCn1cc(COc2ccccc2OCc2cn(CCN)nn2)nn1
- Activity [1]: Active

Structure (SMILES): CCc1cccc2c1N(C)Cc1cc(OC)c(OC)cc1-2
- CD [1]: 2.5 µM

Structure (SMILES): CCc1cccc2c1N(C)Cc1cc(OCc3cc(C)n(C)n3)c(OCc3cc(C)n(C)n3)cc1-2
- CD [1]: inactive

Structure (SMILES): O=C1N[C@H]2[C@H](CS[C@H]2CCCCC(=O)ON2C(=O)CCC2=O)N1
- Activity [1]: inactive

Structure (SMILES): C#CCOc1cc2c(cc1OCC#C)-c1cccc(CC)c1N(C)C2
- CD [1]: 5 µM

Structure (SMILES): CCc1cccc2c1N(C)Cc1cc(O)c(O)cc1-2
- CD [1]: 5 µM

Structure (SMILES): C=Cc1cccc2c1N(C)Cc1cc3c(cc1-2)OCO3
- CD [1]: inactive

Structure (SMILES): CCc1cccc2c1N(C)Cc1cc(OCc3cc4cc(Cl)ccc4s3)c(OCc3cc4cc(Cl)ccc4s3)cc1-2
- CD [1]: inactive
- Activity [2]: inactive
- Activity [3]: inactive

Structure (SMILES): CCc1cccc2c1N(C)Cc1cc3c(cc1-2)OCO3
- CD [1]: 5 µM

Structure (SMILES): CCc1cccc2c1N(C)Cc1cc(OCc3cn(CCNC(C)=O)nn3)c(OCc3cn(CCNC(C)=O)nn3)cc1-2
- CD [1]: 2.5 µM
- Activity [2]: Active
- Activity [3]: Active

Structure (SMILES): C=Cc1cccc2c1N(C)Cc1cc(OCC)c(OCC)cc1-2
- CD [1]: inactive

Structure (SMILES): C=Cc1cccc2c1N(C)Cc1cc(O)c(O)cc1-2
- CD [1]: 10 µM

— ChEMBL document CHEMBL3779825, “Design, Synthesis, and Structural Optimization of Lycorine-Derived Phenanthridine Derivatives as Wnt/β-Catenin Signaling Pathway Agonists” (J Nat Prod, 2016)
